Source: PubChem BioAssay
KLK5 inh = inhibitors of human kallikrein 5 | recombinant hK5, fluorogenic AMC substrate cleavage | inhibition, % at 5 µM | 210,000 tested, 0.59% active;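 active = inhibition of 40% or more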;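 note: 0% = enzyme controls without compound and 100% = no-enzyme blanks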
Platelet DG rel = platelet dense granule release activity; 300,000 tested, 0.22% active; inhibition, %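 (compounds screened at 7.5 µM in platelet-rich plasma)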; human platelet-rich plasma, SFLLRN dense granule ATP release, luminescence;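 active = mean replicate score, as percent of positive control, at or above 50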
Wee1 stabilizer = inhibitors of human Wee1 degradation. HeLa Luc-Wee1K328M stability, luciferase luminescence; 100% = proteasome inhibitor MG132 effect. reporter increase, % at 5 µM. 220,000 tested, 1.2% active. AID 1321;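 active = activation above the mean of all tested compounds plus 3 SD, set per screening run, cut at about 8.8% in these data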;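 note: cells exposed to compound for 20 h before luminescence read; 0% = DMSO alone and 100% = MG132 at 30 µM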
Target sequence (P30291 whole entry K328M): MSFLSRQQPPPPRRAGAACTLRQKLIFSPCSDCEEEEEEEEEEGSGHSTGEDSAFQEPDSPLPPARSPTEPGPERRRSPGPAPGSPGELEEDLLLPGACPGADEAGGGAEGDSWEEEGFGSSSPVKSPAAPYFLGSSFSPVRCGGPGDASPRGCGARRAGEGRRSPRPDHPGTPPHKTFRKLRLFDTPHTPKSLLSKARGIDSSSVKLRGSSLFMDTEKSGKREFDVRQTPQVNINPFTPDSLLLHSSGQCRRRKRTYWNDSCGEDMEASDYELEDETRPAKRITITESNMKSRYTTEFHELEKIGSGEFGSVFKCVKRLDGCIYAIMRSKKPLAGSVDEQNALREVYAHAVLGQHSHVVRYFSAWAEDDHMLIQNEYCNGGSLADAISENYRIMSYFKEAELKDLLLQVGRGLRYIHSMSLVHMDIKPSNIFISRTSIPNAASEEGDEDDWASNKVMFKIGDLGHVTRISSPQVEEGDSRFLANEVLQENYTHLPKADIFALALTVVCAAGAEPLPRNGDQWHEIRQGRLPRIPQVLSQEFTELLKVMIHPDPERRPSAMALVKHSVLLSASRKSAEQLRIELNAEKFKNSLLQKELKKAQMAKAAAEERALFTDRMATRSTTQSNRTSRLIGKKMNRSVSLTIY
Thrombin inh = inhibitors of human thrombin | P00734 | alpha-thrombin, Boc-VPR-AMC fluorogenic substrate cleavage | inhibition, % at 5 µM | 220,000 tested, 0.26% active | AID 1046;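 active = inhibition at or above 40%; inactive = inhibition below 40%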;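 note: 0% = enzyme with no compound and 100% = wells without enzyme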
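System – human alpha-thrombin · Medium – pH 7.5 Tris (50 mM) with NaCl 150 mM, Tween 20 0.05% · Compound – single-point dosing at 5 µM, 0.2% DMSO · Incubation – enzyme reaction carried out at room temperature · Technique – fluorescence of released AMC, ex 355 nm, em 460 nm · Read-out basis – % inhibition of thrombin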
FXIIa inh = blocks human coagulation factor XIIa protease activity | P00748 | purified FXIIa, Boc-QGR-AMC fluorogenic substrate, 2 h | inhibition, % at 5 µM | 220,000 tested, 0.3% active; in the data active = inhibition above about 40%;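 note: 0% = enzyme with no compound and 100% = blank without enzyme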
FXIa inh = inhibitors of human coagulation factor XIa; purified FXIa, Boc-Glu-Ala-Arg-AMC fluorogenic substrate; 220,000 tested, 0.14% active; inhibition, % at 5 µM;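 active = inhibition of at least 40%; inactive = inhibition below 40%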;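 note: fluorescence of freed AMC excited at 355 nm; 0% = enzyme without compound and 100% = no enzyme blank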
Starred values were filed as active, the others as inactive; x = no result given. The list is not random: actives were taken first. Their share in the collection is about 1.8%.

SMILES	KLK5 inh	Platelet DG rel	Wee1 stabilizer	Thrombin inh	FXIIa inh	FXIa inh
CCn1c(COc2ccccc2OC)nnc1SCC#N	-1.1	13.4	10.4*	-7.1	-3.8	-0.9
CC(C)C[C@H](NC(=O)N1CC(=O)Nc2ccccc21)C(=O)N1CCC(C(=O)O)CC1	x	-4.3	x	x	x	x
COCCNC(=O)c1c[nH]c2ccc(S(=O)(=O)N3CCOCC3)cc2c1=O	x	-5.6	x	x	x	x
O=C(Nc1ccc(N2CCCCCC2)cc1)c1ccccc1Cl	2.0	0.3	4.8	-4.2	5.2	-3.5
CC(C)c1ccc(-c2cc(C(=O)NN3CCN(C)CC3)c3ccccc3n2)cc1	-11.0	53.6*	-1.8	-6.8	8.3	5.6
COc1ccc(OCCCC(=O)N(C)CC(=O)Nc2ccccc2Cl)cc1	x	32.1	x	x	x	x
O=C(O)c1cc(/C=N\O)ccc1OCc1ccccc1	50.9*	0.7	4.2	7.5	2.3	2.5
CC1(C)Cc2c(cnn2-c2cccc(F)c2)C(NC(=O)CSc2ccccn2)C1 (stereo not drawn)	x	-1.5	x	x	x	x
CC(=O)Nc1cc([N+](=O)[O-])ccc1N1CCOCC1	-9.7	2.5	1.9	0.0	3.2	-2.2
Cc1ccc(C(=O)Nc2ccc3c(c2)OCO3)cc1NC(=O)c1ccco1	-1.0	-1.1	0.3	-5.6	10.8	-3.3
CCc1nc(NC(=O)Cc2csc(C)n2)sc1C(=O)OC	x	-3.0	x	x	x	x
Cc1onc(-c2ccccc2)c1-c1ccnn1S(=O)(=O)c1ccc(Cl)cc1	2.6	-4.1	10.0*	-3.0	8.4	6.6
Cc1cccc(N2CCN(C(=O)c3ccc4c(c3)CCN4S(C)(=O)=O)CC2)c1C	x	2.6	x	x	x	x
C=CCSc1n[nH]c2nc3c(c(=O)n12)C1(CCCC1)Cc1ccccc1-3	-11.0	x	-1.4	-1.0	12.4	1.3
COc1ccccc1-c1nnc(NC(=O)C(C)SC2=NCCS2)s1 (stereo not drawn)	52.6*	9.4	-3.2	14.9	5.9	3.8
COCCN(CCOC)S(=O)(=O)c1ccc(C(=O)Nc2nnc(C3CC3)o2)cc1	8.4	-7.4	9.4*	3.5	16.2	-6.2
Cc1c(-n2cc(C(=O)c3ccccc3O)cc(C#N)c2=O)c(=O)n(-c2ccccc2)n1C	64.7*	-3.7	-1.5	15.7	25.6	17.5
CC(NC(=O)C1CCN(S(=O)(=O)N2CCC3(CC2)OCCO3)CC1)c1ccccc1 (stereo not drawn)	-6.9	3.3	10.7*	-5.3	1.5	6.8
CN(C)S(=O)(=O)N1CCN(c2cccc(Cl)c2)CC1	83.3*	8.7	-3.2	25.4	15.2	-7.8
Cc1cc2c3c([nH]c2cc1S(=O)(=O)N1CCC2(CC1)OCCO2)CCCC3=O	x	10.1	x	x	x	x
CCc1cccc(CC)c1NC(=O)COC(=O)c1cccc(S(=O)(=O)N2CCc3ccccc3C2)c1	-13.8	7.2	-0.1	0.2	8.1	3.9
COc1ccc(Nc2cc3n(c(=O)n2)CCc2cc(OC)c(OC)cc2-3)c(C)c1	x	79.8*	x	x	x	x
CC(=O)NC(Cc1cc(C)ccc1C)C(=O)N1CCN(C(=O)c2ccc([N+](=O)[O-])cc2)CC1 (stereo not drawn)	x	3.1	x	x	x	x
CC(C)Cc1cc(CN2CCCC(CO)(Cc3cccc(Cl)c3)C2)[nH]n1 (stereo not drawn)	0.0	1.7	-2.4	-4.8	5.0	-1.9
COC(=O)c1sc(NC(=O)c2ccoc2C)nc1C	-6.2	57.2*	0.9	1.0	10.5	0.8
SMILES	KLK5 inh	Platelet DG rel	Wee1 stabilizer	Thrombin inh	FXIIa inh	FXIa inh
COc1ccc2cc(CN(CC3CCCO3)C(=S)NCc3ccco3)c(=O)[nH]c2c1 (stereo not drawn)	-3.0	-4.2	1.4	-9.0	7.5	-1.1
COc1ccc(C(=O)N[C@H](C(=O)Nc2nc3c(s2)CCCC3)C(C)C)cc1	-13.4	-15.7	10.2*	-3.2	6.2	3.7
CC1=C(C(=O)N(C)C)C(c2ccc(C)s2)NC(=S)N1 (stereo not drawn)	5.2	-3.6	2.2	12.8	9.0	2.0
CCN(CC)CCCN(Cc1cc2cc(OC)c(OC)cc2[nH]c1=O)C(=O)Nc1ccccc1	-20.6	1.7	9.9*	-3.5	10.0	-0.8
CC1CCN(S(=O)(=O)c2ccc3ncn(CC(=O)N(C)Cc4ccccc4)c(=O)c3c2)CC1	3.5	-4.4	-2.4	-2.1	14.9	2.4
Cc1c(C#N)c(O)n(CCO)c(=O)c1N=Nc1ccccc1	5.3	5.1	-1.0	-4.1	7.4	6.1
COc1ccccc1NC(=O)C1C2CCCCC21 (stereo not drawn)	61.4*	2.6	-3.2	103.6*	22.3	11.5
N#C/C(=C/c1ccc(C(=O)O)cc1)C(=O)Nc1ccccc1	-14.2	-4.8	9.0*	-2.5	3.5	-6.7
CCOc1ccc(N(C(C)=O)c2nc(C)cc(C)c2C#N)cc1	51.5*	-6.6	-0.8	27.5	21.8	18.5
CCCCCNC(=O)c1ccc2c(=O)n(CCOC)c(=O)[nH]c2c1	-23.2	-0.2	10.0*	-9.6	18.4	5.9
COC(=O)C1=C(SC)N(c2ccccc2)C(c2ccccc2)CC1=O (stereo not drawn)	3.6	-1.0	3.9	7.5	11.8	11.4
Cc1cc(C)cc(OCC(=O)OCC(=O)N(CC(C)C)c2c(N)n(Cc3ccccc3)c(=O)[nH]c2=O)c1	x	-10.8	x	x	x	x
CN(CC(=O)Nc1ccc(C#N)cc1)Cc1ccc(Cl)cc1	1.5	-3.6	1.7	4.1	6.6	3.2
CNC(=S)N/N=C(\C)c1ccc(C(C)(C)C)cc1	49.2*	22.6	-0.1	7.5	19.0	7.0
Cc1ccc(S(=O)(=O)Nc2ccc(N(C)S(=O)(=O)c3ccc(C)cc3)cc2)cc1	-1.8	13.5	10.2*	1.8	8.5	1.8
O=C(COc1ccc(S(=O)(=O)N2CCOCC2)cc1)NCCN1CCOCC1	x	-7.3	x	x	x	x
Cc1ccc(C(=O)n2nc(-c3cccnc3)nc2N)cc1	73.7*	4.2	0.4	82.3*	93.9*	48.0*
COc1ccc(/C=N/NC(=O)CCC(=O)Nc2ccccc2)cc1OC	-3.8	4.1	-0.8	-7.4	6.7	-5.4
Cc1ccc(C)c(N(CC(=O)NC2CCCC2)C(=O)CCCC(=O)Nc2ccccn2)c1	7.1	-0.3	8.9*	-0.7	9.8	7.5
COC(=O)[C@@H]1C(c2c(OC)cc(OC)cc2OC)=NO[C@H]1C(=O)OC	-7.4	21.9	3.8	-5.9	7.1	4.9
COCCN1CCC(CNCc2c(C(=O)N3CCCCC3)nc3c(C)cccn23)C1 (stereo not drawn)	-0.1	-1.4	-0.8	-17.6	8.3	1.4
CC(C(=O)NCc1ccco1)n1cc([N+](=O)[O-])cn1 (stereo not drawn)	-9.8	1.8	-2.4	5.0	3.3	-2.4
CCOc1ccc(NC(=O)CSc2nnc(N)s2)c([N+](=O)[O-])c1	-3.2	-4.1	9.8*	5.2	-1.3	-6.1
Cc1ccc(C(C)C)c(OCc2nc(-c3nonc3N)no2)c1	53.9*	-8.1	-0.6	9.6	21.8	-1.1
O=C(N/N=C\c1cccc([N+](=O)[O-])c1O)C1COc2ccccc2O1 (stereo not drawn)	54.9*	6.5	0.2	15.6	0.5	5.3
O=C(CN(C(=O)c1ccccc1Cl)C1CCCCC1)Nc1ccc(Cl)c([N+](=O)[O-])c1	1.1	2.6	-0.8	0.2	69.8*	4.6
